Laboratory results taken from ChEMBL document CHEMBL4257553, “Novel organophosphorus aminopyrimidines as unique structural DNA-targeting membrane active inhibitors towards drug-resistant methicillin-resistant Staphylococcus aureus” (Medchemcomm, 2018).
In brackets after ≈: the same amount, converted by molar mass. Activity calls are given as the source filed them. No cut-off for these calls is given here.

Columns and labels:
Staphylococcus aureus [1] = experiment: Antibacterial activity against methicillin resistant Staphylococcus aureus after 24 hrs by microbroth dilution method; assay type: functional
Method in brief: (§1)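 Tested by CLSI-standard broth microdilution against a panel of eleven bacterial strains, Gram-positive and Gram-negative, including MRSA.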

Acinetobacter baumannii = experiment: Antibacterial activity against Acinetobacter baumannii after 24 hrs by microbroth dilution method; assay type: functional; method in brief: as §1
Escherichia coli [2] = experiment: Antibacterial activity against Escherichia coli ATCC 25922 after 24 hrs by microbroth dilution method; assay type: functional; details: ATCC 25922, 24 h; method in brief: as §1
Klebsiella pneumoniae = experiment: Antibacterial activity against Klebsiella pneumoniae after 24 hrs by microbroth dilution method; assay type: functional; method in brief: as §1
Pseudomonas aeruginosa [3] = experiment: Antibacterial activity against Pseudomonas aeruginosa ATCC 27853 after 24 hrs by microbroth dilution method; assay type: functional; details: ATCC 27853, 24 h; method in brief: as §1
Staphylococcus aureus [4] = experiment: Antibacterial activity against Staphylococcus aureus ATCC 29213 after 24 hrs by microbroth dilution method; assay type: functional; details: ATCC 29213, 24 h; method in brief: as §1
Enterococcus faecalis = experiment: Antibacterial activity against Enterococcus faecalis after 24 hrs by microbroth dilution method; assay type: functional; method in brief: as §1
Pseudomonas aeruginosa [5] = experiment: Antibacterial activity against Pseudomonas aeruginosa after 24 hrs by microbroth dilution method; assay type: functional; method in brief: as §1
Aspergillus fumigatus [6] = experiment: Antifungal activity against Aspergillus fumigatus after 24 hrs by microbroth dilution method; assay type: functional
Staphylococcus aureus [7] = experiment: Antibacterial activity against Staphylococcus aureus after 24 hrs by microbroth dilution method; assay type: functional; method in brief: as §1
Staphylococcus aureus [8] = experiment: Antibacterial activity against Staphylococcus aureus ATCC 25923 after 24 hrs by microbroth dilution method; assay type: functional; details: ATCC 25923, 24 h; method in brief: as §1
Aspergillus fumigatus [9] = experiment: Potency index, ratio of fluconazole MIC to compound MIC for antifungal activity against Aspergillus fumigatus; assay type: functional
Escherichia coli [10] = experiment: Antibacterial activity against Escherichia coli after 24 hrs by microbroth dilution method; assay type: functional; method in brief: as §1
Staphylococcus aureus [11] = experiment: Antibacterial activity against methicillin resistant Staphylococcus aureus after 16 serial passages measured after 12 hrs by microbroth dilution method; assay type: functional, organism-based
Method in brief: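 MRSA standard strain passaged serially with compound. Each passage starts from the bacteria grown at sub-MIC (0.5 × MIC), and the MIC is redetermined by the broth microdilution method at every passage.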

Cell membrane = experiment: Binding affinity to methicillin resistant Staphylococcus aureus cell membrane assessed as induction of membrane permeabilization at 12 times MIC measured for 10 to 70 mins by propidium iodide dye based fluorescence assay
Method in brief: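 MRSA cultured 12 h at 37 °C, centrifuged, washed and resuspended in 5 mM glucose/5 mM HEPES (1:1). Compound (12 × MIC) added to cuvette with cells and propidium iodide. PI uptake followed as fluorescence increase (ex 535 nm, em 617 nm).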

DNA [12] = experiment: Binding affinity to methicillin resistant Staphylococcus aureus DNA by absorption spectra analysis; assay type: nucleic-acid assay
[13] = Cytotoxicity against mouse L929 cells assessed as cell viability up to 128 ug/ml after 48 hrs by MTT assay relative to control; assay type: cell-based; details: read-out: Activity
Method in brief: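 Mouse fibroblast L929 cells grown in DMEM with 10% serum and 1% penicillin/streptomycin at 37 °C, 5% CO2, seeded and cultured 24 h. Compound diluted in medium and tested in triplicate at 0, 4, 8, 16, 32, 64, 128, 256 and 512 μg/mL for 48 h. MTT in PBS added for 3–4 h, formazan dissolved in DMSO, absorbance read at 570 nm (also stated 490 nm).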

DNA [14] = experiment: Binding affinity to methicillin resistant Staphylococcus aureus DNA assessed as hypochromic effect up to 3.5 x 10^-5mol/L by absorption spectra analysis; assay type: nucleic-acid assay
DNA [15] = experiment: Inhibition of neutral red dye binding to methicillin resistant Staphylococcus aureus DNA up to 3.5 x 10^-5mol/L by UV-Visible absorption spectra analysis; assay type: nucleic-acid assay
Method in brief: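 MRSA genomic DNA with A260/A280 > 1.8 in Tris-HCl buffer pH 7.4, combined with aqueous neutral red dye stock. Competitive displacement followed by UV-vis absorption spectroscopy.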

Staphylococcus aureus [16] = experiment: Bactericidal activity against methicillin resistant Staphylococcus aureus assessed as reduction in bacterial load at 6 times MIC up to 1 hr by time kill assay; assay type: functional
Method in brief: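 MRSA grown 6 h at 37 °C and diluted to about 1.8 × 10^5 CFU/mL. Compound added at MIC and 6 × MIC, then incubated at 37 °C. Samples taken at 0, 30, 60, 90, 120, 240, 360 and 420 min, diluted 10-fold serially in 0.9% saline, plated on agar and counted after 24 h at 37 °C.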

| Structure (SMILES) | MIC (Staphylococcus aureus [1]) [µg/mL] | MIC (Acinetobacter baumannii) [µg/mL] | MIC (Escherichia coli [2]) [µg/mL] | MIC (Klebsiella pneumoniae) [µg/mL] | MIC (Pseudomonas aeruginosa [3]) [µg/mL] | MIC (Staphylococcus aureus [4]) [µg/mL] | MIC (Enterococcus faecalis) [µg/mL] | MIC (Pseudomonas aeruginosa [5]) [µg/mL] | MIC (Aspergillus fumigatus [6]) [µg/mL] | MIC (Staphylococcus aureus [7]) [µg/mL] | MIC (Staphylococcus aureus [8]) [µg/mL] | Ratio (Aspergillus fumigatus [9]) | MIC (Escherichia coli [10]) [µg/mL] | Activity (Staphylococcus aureus [11]) | Activity (Cell membrane) | K (DNA [12]) [×10³ L/mol] | viability at 48 h [13] [%] | Activity (DNA [14]) | inhibition (DNA [15]) | Activity (Staphylococcus aureus [16]) [deltalog10CFU/ml] |
| --- | --- | --- | --- | --- | --- | --- | --- | --- | --- | --- | --- | --- | --- | --- | --- | --- | --- | --- | --- | --- |
| Cc1ccc(C(Nc2ncccn2)P(=O)(O)O)cc1 (configuration not stated) | 256 (≈ 917 µM) | 256 (≈ 917 µM) | 256 (≈ 917 µM) | 128 (≈ 458 µM) | 256 (≈ 917 µM) | 256 (≈ 917 µM) | 256 (≈ 917 µM) | 128 (≈ 458 µM) | > 16 | 256 (≈ 917 µM) | 128 (≈ 458 µM) | 16 | 128 (≈ 458 µM) |  |  |  |  |  |  |  |
| CCOP(=O)(OCC)C(Nc1ncccn1)c1ccc([N+](=O)[O-])cc1 (configuration not stated) | 128 (≈ 349 µM) | 128 (≈ 349 µM) | 128 (≈ 349 µM) | 256 (≈ 699 µM) | 16 (≈ 43.7 µM) | 256 (≈ 699 µM) | 32 (≈ 87.4 µM) | 256 (≈ 699 µM) | > 16 | 256 (≈ 699 µM) | 8 (≈ 21.8 µM) | 16 | 256 (≈ 699 µM) |  |  |  |  |  |  |  |
| CCOP(=O)(OCC)C(Nc1ncccn1)c1ccc2c(c1)c1cc(C=O)ccc1n2CC (configuration not stated) | 128 (≈ 274 µM) | 128 (≈ 274 µM) | 256 (≈ 549 µM) | 256 (≈ 549 µM) | 256 (≈ 549 µM) | 256 (≈ 549 µM) | 16 (≈ 34.3 µM) | 256 (≈ 549 µM) | > 16 | 256 (≈ 549 µM) | 256 (≈ 549 µM) | 16 | 512 (≈ 1100 µM) |  |  |  |  |  |  |  |
| CCOP(=O)(OCC)C(Nc1ncccn1)c1ccccc1Cl (configuration not stated) | 8 (≈ 22.5 µM) | 128 (≈ 360 µM) | 64 (≈ 180 µM) | 32 (≈ 89.9 µM) | 128 (≈ 360 µM) | 128 (≈ 360 µM) | 128 (≈ 360 µM) | 128 (≈ 360 µM) | > 16 | 128 (≈ 360 µM) | 128 (≈ 360 µM) | 16 | 256 (≈ 720 µM) |  |  |  |  |  |  |  |
| CCCCc1nc(Cl)c(C(Nc2ncccn2)P(=O)(OCC)OCC)n1CCC (configuration not stated) | 8 (≈ 18 µM) | 64 (≈ 144 µM) | 128 (≈ 288 µM) | 64 (≈ 144 µM) | 128 (≈ 288 µM) | 128 (≈ 288 µM) | 128 (≈ 288 µM) | 128 (≈ 288 µM) | > 16 | 256 (≈ 577 µM) | 64 (≈ 144 µM) | 16 | 256 (≈ 577 µM) |  |  |  |  |  |  |  |
| CCOP(=O)(OCC)C(Nc1ncccn1)c1ccc(C)cc1 (configuration not stated) | 128 (≈ 382 µM) | 128 (≈ 382 µM) | 128 (≈ 382 µM) | 128 (≈ 382 µM) | 64 (≈ 191 µM) | 256 (≈ 763 µM) | 8 (≈ 23.9 µM) | 256 (≈ 763 µM) | > 16 | 256 (≈ 763 µM) | 16 (≈ 47.7 µM) | 16 | 256 (≈ 763 µM) |  |  |  |  |  |  |  |
| CCOP(=O)(OCC)C(Nc1ncccn1)c1c[nH]c2ccccc12 (configuration not stated) | 4 (≈ 11.1 µM) | 128 (≈ 355 µM) | 256 (≈ 710 µM) | 64 (≈ 178 µM) | 256 (≈ 710 µM) | 128 (≈ 355 µM) | 256 (≈ 710 µM) | 256 (≈ 710 µM) | > 16 | 256 (≈ 710 µM) | 256 (≈ 710 µM) | 16 | 256 (≈ 710 µM) |  |  |  |  |  |  |  |
| CCCCCn1c(CCCC)nc(Cl)c1C(Nc1ncccn1)P(=O)(OCC)OCC (configuration not stated) | 4 (≈ 8.48 µM) | 32 (≈ 67.8 µM) | 16 (≈ 33.9 µM) | 8 (≈ 17 µM) | 64 (≈ 136 µM) | 64 (≈ 136 µM) | 8 (≈ 17 µM) | 64 (≈ 136 µM) | > 16 | 64 (≈ 136 µM) | 32 (≈ 67.8 µM) | 16 | 128 (≈ 271 µM) | Active | Active | 6.84 | ≤ 80 | Active | Active | >3 |
| O=[N+]([O-])c1ccc(C(Nc2ncccn2)P(=O)(O)O)cc1 (configuration not stated) | 128 (≈ 413 µM) | 256 (≈ 825 µM) | 128 (≈ 413 µM) | 256 (≈ 825 µM) | 256 (≈ 825 µM) | 128 (≈ 413 µM) | 128 (≈ 413 µM) | 128 (≈ 413 µM) | > 16 | 128 (≈ 413 µM) | 128 (≈ 413 µM) | 16 | 128 (≈ 413 µM) |  |  |  |  |  |  |  |
| CCOP(=O)(OCC)C(Nc1ncccn1)c1ccc2oc(=O)ccc2c1 (configuration not stated) | 256 (≈ 658 µM) | 64 (≈ 164 µM) | 256 (≈ 658 µM) | 512 (≈ 1320 µM) | 512 (≈ 1320 µM) | 128 (≈ 329 µM) | 512 (≈ 1320 µM) | 64 (≈ 164 µM) | > 16 | 128 (≈ 329 µM) | 64 (≈ 164 µM) | 16 | 512 (≈ 1320 µM) |  |  |  |  |  |  |  |
